Assay results: ChEMBL document CHEMBL4004787, “Polyoxygenated Cyclohexenes and Other Constituents of Cleistochlamys kirkii Leaves” (J Nat Prod, 2017)
Calls of active or inactive are those of the source. The calls are words filed in the database; no cut-off is given here.

How the values were obtained:
[1] = system: Plasmodium falciparum; assay: Growth inhibition of chloroquine-sensitive Plasmodium falciparum 3D7 infected in human RBC at 40 uM after 72 hrs by DAPI staining based confocal microscopic method relative to control; format: functional; details: 3D7, 72 h, read-out: GI
[2] = system: Plasmodium falciparum; assay: Antimalarial activity against chloroquine-resistant Plasmodium falciparum Dd2 infected in human RBC after 72 hrs by DAPI staining based confocal microscopic method; format: functional; details: Dd2, 72 h
Procedure, shortened: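 Triplicate runs, n = 3. Percent inhibition plotted against log dose, and IC50 fitted by nonlinear regression with variable slope. […] An initial single-point screen was run at 20 μM final concentration.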

[3] = system: Plasmodium falciparum; assay: Antimalarial activity against chloroquine-sensitive Plasmodium falciparum 3D7 infected in human RBC after 72 hrs by DAPI staining based confocal microscopic method; format: functional; details: 3D7, 72 h
Procedure, shortened: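 Triplicate runs, n = 3. Percent inhibition plotted against log dose, and IC50 fitted by nonlinear regression with variable slope. An initial single-point screen was run at 20 μM final concentration.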

[4] = system: HEK293; assay: Growth inhibition of HEK293 cells after 72 hrs by PrestoBlue staining based fluorescence assay; format: cell-based; details: Homo sapiens, HEK293, 72 h
Procedure, shortened: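 HEK293 cytotoxicity IC50s: percent inhibition plotted against log dose and fitted by nonlinear regression (variable slope). Experiments run in triplicate (n = 3).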

[5] = Selectivity index, ratio of IC50 for HEK293 cells to IC50 for chloroquine-sensitive Plasmodium falciparum 3D7 infected in human RBC; format: toxicity; details: HEK293 cells versus Plasmodium falciparum 3D7 in human RBC, read-out: Ratio IC50
Procedure, shortened: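 Selectivity index computed as the HEK293 IC50 divided by the P. falciparum 3D7 IC50, compared against puromycin as a nonselective standard.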

[6] = system: Plasmodium falciparum; assay: Growth inhibition of chloroquine-sensitive Plasmodium falciparum 3D7 infected in human RBC at 20 uM after 72 hrs by DAPI staining based confocal microscopic method relative to control; format: functional; details: 3D7, 72 h, read-out: GI
[7] = system: Krebs2; assay: Inhibition of cap/HCV-mediated translation in mouse Krebs2 cell free extract expressing FF/HCV/IRES-Ren mRNA reporter transcript assessed as reduction in luciferase production at 20 uM after 60 mins; format: functional
Procedure, shortened: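 Krebs-2 in vitro translation extracts programmed with bicistronic firefly-HCV IRES-Renilla luciferase mRNA. Compounds at 10 mM DMSO stock, diluted to 200 μM in water before addition. Reactions incubated 60 min at 30 °C, then both luciferase activities read. Firefly signal reports cap-dependent translation; Renilla signal reports HCV IRES translation.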

[8] = system: MDA-MB-231; assay: Growth inhibition of human MDA-MB-231 cells after 72 hrs by alamar blue assay; format: functional, cell-based; details: MDA-MB-231, 72 h
Procedure, shortened: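 MDA-MB-231 cells grown in DMEM with 10% FBS, 2 mM L-glutamine, penicillin and streptomycin at 37 °C, 5% CO2. Seeded at 10 000 cells/well, preincubated 24 h, then exposed to 100−0.1 μg/mL for 72 h; vehicle 0.1% or 1.0% DMSO. Alamar Blue read by absorbance at 570 nm (600 nm reference). Six replicates, expressed as % of vehicle control.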

[9] = system: Plasmodium falciparum; assay: Growth inhibition of chloroquine-resistant Plasmodium falciparum Dd2 infected in human RBC at 40 uM after 72 hrs by DAPI staining based confocal microscopic method relative to control; format: functional; details: Dd2, 72 h, read-out: GI
Procedure, shortened: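 Percentage growth inhibition was read at 40 μM, a single concentration. The value is the mean of at least two independent measurements.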

[10] = Growth inhibition of HEK293 cells at 40 uM after 72 hrs by PrestoBlue staining based fluorescence assay relative to control; format: cell-based; details: human, read-out: GI
[11] = Growth inhibition of HEK293 cells at 20 uM after 72 hrs by PrestoBlue staining based fluorescence assay relative to control; format: cell-based; details: human, read-out: GI
[12] = Selectivity index, ratio of growth inhibitory effect against HEK293 cells at 20 uM to IC50 for chloroquine-sensitive Plasmodium falciparum 3D7 infected in human RBC; format: toxicity, cell-based; details: HEK293 cells versus Plasmodium falciparum 3D7 in human RBC, read-out: Selectivity Index

IC50 [8] [nM] | SMILES | inhibition of growth at 40 µM [1] [%] | IC50 [3] [nM] | inhibition [7] | further results
 | CC(=O)O[C@H](OC(=O)c1ccccc1)[C@@]12C=C[C@@H](c3ccc(C=O)cc31)[C@H](O)[C@H]2OC(C)=O | 98 |  |  | 
240 | O=C1C=C/C(=C/[C@@H](O)COC(=O)c2ccccc2)O1 | 92 |  |  | 
 | CC(=O)O[C@H](/C=C1/C=CC(=O)O1)COC(=O)c1ccccc1 |  | 6670 | inactive | inhibition of growth at 40 µM [9]: 100%; inhibition of growth at 20 µM [6]: ≥ 90%; inhibition at 72 h, 40 µM [10]: 100%
 | CCc1nc(N)nc(N)c1-c1ccc(Cl)cc1 [PYRIMETHAMINE] |  |  |  | IC50 [4]: 4200 nM
120 | CC(=O)O[C@H]1C=C[C@H](Cl)[C@@](O)(COC(=O)c2ccccc2)[C@@H]1O | 72 |  | inactive | 
 | COc1ccc2nc3cc(Cl)ccc3c(Nc3cc(CN4CCCC4)c(O)c(CN4CCCC4)c3)c2n1 [PYRONARIDINE] |  |  |  | IC50 [4]: 1800 nM; selectivity ratio [5]: 494
 | C[C@H]1[C@@H](O)O[C@@H]2O[C@@]3(C)CC[C@H]4[C@H](C)CC[C@@H]1[C@@]24OO3 [ARTENIMOL] |  | 0.11 |  | IC50 [2]: 0.15 nM; inhibition at 72 h, 20 µM [11]: 50%; selectivity ratio at 20 µM [12]: > 22
90 | O=C(OCc1cc(O)ccc1O)c1ccccc1 | 67 |  |  | 
2100 | CC(=O)O[C@@H]1C=C[C@@H](OC(=O)c2ccccc2)[C@@](O)(COC(=O)c2ccccc2)[C@H]1OC(C)=O | 99 |  | inactive | 
2700 | CC(=O)O[C@H]1C=C[C@H](O)[C@@](O)(COC(=O)c2ccccc2)[C@@H]1OC(C)=O | 54 |  | inactive | 
 | CC(=O)OC[C@]1(O)[C@H](OC(=O)c2ccccc2)C=C[C@@H](OC(C)=O)[C@@H]1O |  |  | inactive | 
450 | CC(=O)O[C@H]1C=C[C@H](Cl)[C@](O)(COC(=O)c2ccccc2)[C@@H]1O | 95 |  | inactive | 
 | C[C@H]1[C@H](OC(=O)CCC(=O)O)O[C@@H]2O[C@@]3(C)CC[C@H]4[C@H](C)CC[C@@H]1[C@@]24OO3 [ARTESUNATE] |  | 0.48 |  | inhibition at 72 h, 20 µM [11]: 75%; selectivity ratio at 20 µM [12]: > 22
8200 | O=Cc1cccc(O)c1 [3-HYDROXYBENZALDEHYDE] | 25 |  | inactive | 
 | COc1ccc(C[C@H](N)C(=O)N[C@H]2[C@@H](O)[C@H](n3cnc4c(N(C)C)ncnc43)O[C@@H]2CO)cc1 [PUROMYCIN] |  | 23 |  | selectivity ratio [5]: 15.9

SMILES | IC50 [8] [nM] | inhibition of growth at 40 µM [1] [%] | IC50 [3] [nM] | inhibition [7] | further results
CC(=O)O[C@@H]1C=C[C@H](O)[C@@H](OC(C)=O)/C1=C/OC(=O)c1ccccc1 | 290 |  | 620 | inactive | IC50 [2]: 3400 nM; IC50 [4]: 2400 nM; selectivity ratio [5]: 4; inhibition of growth at 20 µM [6]: ≥ 90%
CC(=O)O[C@@H]1C=C[C@H](O)[C@@H](O)/C1=C/OC(=O)c1ccccc1 | 30 |  | 200 | inactive | IC50 [2]: 480 nM; IC50 [4]: 2700 nM; selectivity ratio [5]: 14; inhibition of growth at 20 µM [6]: ≥ 90%
CC(=O)OC(OC(=O)c1ccccc1)C1=CC=C[C@H](O)[C@H]1OC(C)=O (stereo partly drawn) | 290 |  | 1200 |  | IC50 [2]: 2200 nM; IC50 [4]: 3600 nM; selectivity ratio [5]: 3; inhibition of growth at 20 µM [6]: ≥ 90%
